Source: ChEMBL document CHEMBL1127395, “Synthesis and antimicrobial activity of novel 3-[(aminopyrimidiniumyl)thio]methyl cephalosporins” (1994)
Values after ≈ are worked out from the molar mass of the structure shown.

test system: Proteus vulgaris; experiment: In vitro minimum inhibitory concentration for Proteus vulgaris (ATCC-6059) by agar dilution method; format: functional; conditions: Proteus vulgaris; read-out: MIC
Outline: (§1)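 Two-fold serial dilutions of each compound dispersed in Mueller-Hinton agar; plates spot-inoculated with 2 μL of standard test strain at 10^7 CFU/mL, incubated 37 °C for 20 h; MIC read as lowest concentration inhibiting growth.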

SMILES	MIC
Cc1cc(C)[n+](C)c(SCC2=C(C(=O)[O-])N3C(=O)C(NC(=O)/C(=N\OC(C)(C)C(=O)O)c4cnc(N)s4)C3SC2)n1 (stereo not drawn)	0.06 µg/mL (≈ 0.0965 µM)
CNc1cc2n(C)cc[n+]2c(SCC2=C(C(=O)[O-])N3C(=O)C(NC(=O)/C(=N\OC(C)(C)C(=O)O)c4cnc(N)s4)C3SC2)n1 (stereo not drawn)	0.13 µg/mL (≈ 0.196 µM)
Cn1c(O)c[n+]2c(SCC3=C(C(=O)[O-])N4C(=O)C(NC(=O)/C(=N\OC(C)(C)C(=O)O)c5cnc(N)s5)C4SC3)nc(N)cc12 (stereo not drawn)	0.06 µg/mL (≈ 0.0904 µM)
Cc1ccc(-[n+]2c(N)cc(N)nc2SCC2=C(C(=O)[O-])N3C(=O)C(NC(=O)/C(=N\OC(C)(C)C(=O)O)c4cnc(N)s4)C3SC2)c(C)c1 (stereo not drawn)	0.25 µg/mL (≈ 0.35 µM)

test system: Escherichia coli; experiment: In vitro minimum inhibitory concentration for Escherichia coli (ATCC-10536) by agar dilution method; format: functional; conditions: Escherichia coli; read-out: MIC; outline: as §1

SMILES	MIC
Cc1cc(C)[n+](C)c(SCC2=C(C(=O)[O-])N3C(=O)C(NC(=O)/C(=N\OC(C)(C)C(=O)O)c4cnc(N)s4)C3SC2)n1 (stereo not drawn)	0.13 µg/mL (≈ 0.209 µM)
CNc1cc2n(C)cc[n+]2c(SCC2=C(C(=O)[O-])N3C(=O)C(NC(=O)/C(=N\OC(C)(C)C(=O)O)c4cnc(N)s4)C3SC2)n1 (stereo not drawn)	0.13 µg/mL (≈ 0.196 µM)
Cn1c(O)c[n+]2c(SCC3=C(C(=O)[O-])N4C(=O)C(NC(=O)/C(=N\OC(C)(C)C(=O)O)c5cnc(N)s5)C4SC3)nc(N)cc12 (stereo not drawn)	0.13 µg/mL (≈ 0.196 µM)
Cc1ccc(-[n+]2c(N)cc(N)nc2SCC2=C(C(=O)[O-])N3C(=O)C(NC(=O)/C(=N\OC(C)(C)C(=O)O)c4cnc(N)s4)C3SC2)c(C)c1 (stereo not drawn)	0.5 µg/mL (≈ 0.7 µM)

test system: Staphylococcus epidermidis; experiment: In vitro minimum inhibitory concentration for Staphylococcus epidermidis (ATCC-12228) by agar dilution method; format: functional; conditions: Staphylococcus epidermidis; read-out: MIC; outline: as §1

SMILES	MIC
Cc1cc(C)[n+](C)c(SCC2=C(C(=O)[O-])N3C(=O)C(NC(=O)/C(=N\OC(C)(C)C(=O)O)c4cnc(N)s4)C3SC2)n1 (stereo not drawn)	8 µg/mL (≈ 12.9 µM)
CNc1cc2n(C)cc[n+]2c(SCC2=C(C(=O)[O-])N3C(=O)C(NC(=O)/C(=N\OC(C)(C)C(=O)O)c4cnc(N)s4)C3SC2)n1 (stereo not drawn)	4 µg/mL (≈ 6.04 µM)
Cn1c(O)c[n+]2c(SCC3=C(C(=O)[O-])N4C(=O)C(NC(=O)/C(=N\OC(C)(C)C(=O)O)c5cnc(N)s5)C4SC3)nc(N)cc12 (stereo not drawn)	4 µg/mL (≈ 6.03 µM)
Cc1ccc(-[n+]2c(N)cc(N)nc2SCC2=C(C(=O)[O-])N3C(=O)C(NC(=O)/C(=N\OC(C)(C)C(=O)O)c4cnc(N)s4)C3SC2)c(C)c1 (stereo not drawn)	2 µg/mL (≈ 2.8 µM)

test system: Klebsiella aerogenes; experiment: In vitro minimum inhibitory concentration for Enterobacter aerogenes (ATCC-29751) by agar dilution method; format: functional; conditions: Klebsiella aerogenes; read-out: MIC; outline: as §1

SMILES	MIC
Cc1cc(C)[n+](C)c(SCC2=C(C(=O)[O-])N3C(=O)C(NC(=O)/C(=N\OC(C)(C)C(=O)O)c4cnc(N)s4)C3SC2)n1 (stereo not drawn)	4 µg/mL (≈ 6.43 µM)
CNc1cc2n(C)cc[n+]2c(SCC2=C(C(=O)[O-])N3C(=O)C(NC(=O)/C(=N\OC(C)(C)C(=O)O)c4cnc(N)s4)C3SC2)n1 (stereo not drawn)	4 µg/mL (≈ 6.04 µM)
Cn1c(O)c[n+]2c(SCC3=C(C(=O)[O-])N4C(=O)C(NC(=O)/C(=N\OC(C)(C)C(=O)O)c5cnc(N)s5)C4SC3)nc(N)cc12 (stereo not drawn)	4 µg/mL (≈ 6.03 µM)
Cc1ccc(-[n+]2c(N)cc(N)nc2SCC2=C(C(=O)[O-])N3C(=O)C(NC(=O)/C(=N\OC(C)(C)C(=O)O)c4cnc(N)s4)C3SC2)c(C)c1 (stereo not drawn)	2 µg/mL (≈ 2.8 µM)

test system: Citrobacter freundii; experiment: In vitro minimum inhibitory concentration for Citrobacter freundii (ATCC-8090) by agar dilution method; format: functional; conditions: Citrobacter freundii; read-out: MIC; outline: as §1

SMILES	MIC
Cc1cc(C)[n+](C)c(SCC2=C(C(=O)[O-])N3C(=O)C(NC(=O)/C(=N\OC(C)(C)C(=O)O)c4cnc(N)s4)C3SC2)n1 (stereo not drawn)	0.25 µg/mL (≈ 0.402 µM)
CNc1cc2n(C)cc[n+]2c(SCC2=C(C(=O)[O-])N3C(=O)C(NC(=O)/C(=N\OC(C)(C)C(=O)O)c4cnc(N)s4)C3SC2)n1 (stereo not drawn)	0.13 µg/mL (≈ 0.196 µM)
Cn1c(O)c[n+]2c(SCC3=C(C(=O)[O-])N4C(=O)C(NC(=O)/C(=N\OC(C)(C)C(=O)O)c5cnc(N)s5)C4SC3)nc(N)cc12 (stereo not drawn)	0.25 µg/mL (≈ 0.377 µM)
Cc1ccc(-[n+]2c(N)cc(N)nc2SCC2=C(C(=O)[O-])N3C(=O)C(NC(=O)/C(=N\OC(C)(C)C(=O)O)c4cnc(N)s4)C3SC2)c(C)c1 (stereo not drawn)	2 µg/mL (≈ 2.8 µM)

test system: Pseudomonas aeruginosa; experiment: In vitro minimum inhibitory concentration for Pseudomonas aeruginosa (ATCC 10145) by agar dilution method; format: functional; conditions: not given; outline: as §1

SMILES	MIC
Cc1cc(C)[n+](C)c(SCC2=C(C(=O)[O-])N3C(=O)C(NC(=O)/C(=N\OC(C)(C)C(=O)O)c4cnc(N)s4)C3SC2)n1 (stereo not drawn)	4 µg/mL (≈ 6.43 µM)
CNc1cc2n(C)cc[n+]2c(SCC2=C(C(=O)[O-])N3C(=O)C(NC(=O)/C(=N\OC(C)(C)C(=O)O)c4cnc(N)s4)C3SC2)n1 (stereo not drawn)	8 µg/mL (≈ 12.1 µM)
Cn1c(O)c[n+]2c(SCC3=C(C(=O)[O-])N4C(=O)C(NC(=O)/C(=N\OC(C)(C)C(=O)O)c5cnc(N)s5)C4SC3)nc(N)cc12 (stereo not drawn)	4 µg/mL (≈ 6.03 µM)
Cc1ccc(-[n+]2c(N)cc(N)nc2SCC2=C(C(=O)[O-])N3C(=O)C(NC(=O)/C(=N\OC(C)(C)C(=O)O)c4cnc(N)s4)C3SC2)c(C)c1 (stereo not drawn)	8 µg/mL (≈ 11.2 µM)

test system: Pseudomonas aeruginosa; experiment: In vitro minimum inhibitory concentration for Pseudomonas aeruginosa (ATCC-27853) by agar dilution method; format: functional; conditions: Pseudomonas aeruginosa; read-out: MIC; outline: as §1

SMILES	MIC
Cc1cc(C)[n+](C)c(SCC2=C(C(=O)[O-])N3C(=O)C(NC(=O)/C(=N\OC(C)(C)C(=O)O)c4cnc(N)s4)C3SC2)n1 (stereo not drawn)	4 µg/mL (≈ 6.43 µM)
CNc1cc2n(C)cc[n+]2c(SCC2=C(C(=O)[O-])N3C(=O)C(NC(=O)/C(=N\OC(C)(C)C(=O)O)c4cnc(N)s4)C3SC2)n1 (stereo not drawn)	4 µg/mL (≈ 6.04 µM)
Cn1c(O)c[n+]2c(SCC3=C(C(=O)[O-])N4C(=O)C(NC(=O)/C(=N\OC(C)(C)C(=O)O)c5cnc(N)s5)C4SC3)nc(N)cc12 (stereo not drawn)	4 µg/mL (≈ 6.03 µM)
Cc1ccc(-[n+]2c(N)cc(N)nc2SCC2=C(C(=O)[O-])N3C(=O)C(NC(=O)/C(=N\OC(C)(C)C(=O)O)c4cnc(N)s4)C3SC2)c(C)c1 (stereo not drawn)	2 µg/mL (≈ 2.8 µM)

test system: Klebsiella pneumoniae; experiment: In vitro minimum inhibitory concentration for Klebsiella pneumoniae (ATCC-10031) by agar dilution method; format: functional; conditions: Klebsiella pneumoniae; read-out: MIC

SMILES	MIC
Cc1cc(C)[n+](C)c(SCC2=C(C(=O)[O-])N3C(=O)C(NC(=O)/C(=N\OC(C)(C)C(=O)O)c4cnc(N)s4)C3SC2)n1 (stereo not drawn)	0.13 µg/mL (≈ 0.209 µM)
CNc1cc2n(C)cc[n+]2c(SCC2=C(C(=O)[O-])N3C(=O)C(NC(=O)/C(=N\OC(C)(C)C(=O)O)c4cnc(N)s4)C3SC2)n1 (stereo not drawn)	0.25 µg/mL (≈ 0.378 µM)
Cn1c(O)c[n+]2c(SCC3=C(C(=O)[O-])N4C(=O)C(NC(=O)/C(=N\OC(C)(C)C(=O)O)c5cnc(N)s5)C4SC3)nc(N)cc12 (stereo not drawn)	0.13 µg/mL (≈ 0.196 µM)
Cc1ccc(-[n+]2c(N)cc(N)nc2SCC2=C(C(=O)[O-])N3C(=O)C(NC(=O)/C(=N\OC(C)(C)C(=O)O)c4cnc(N)s4)C3SC2)c(C)c1 (stereo not drawn)	0.13 µg/mL (≈ 0.182 µM)

test system: Enterobacter cloacae; experiment: In vitro minimum inhibitory concentration for Enterobacter cloacae (ATCC-27508) by agar dilution method; format: functional; conditions: Enterobacter cloacae; read-out: MIC; outline: as §1

SMILES	MIC
Cc1cc(C)[n+](C)c(SCC2=C(C(=O)[O-])N3C(=O)C(NC(=O)/C(=N\OC(C)(C)C(=O)O)c4cnc(N)s4)C3SC2)n1 (stereo not drawn)	0.06 µg/mL (≈ 0.0965 µM)
CNc1cc2n(C)cc[n+]2c(SCC2=C(C(=O)[O-])N3C(=O)C(NC(=O)/C(=N\OC(C)(C)C(=O)O)c4cnc(N)s4)C3SC2)n1 (stereo not drawn)	0.03 µg/mL (≈ 0.0453 µM)
Cn1c(O)c[n+]2c(SCC3=C(C(=O)[O-])N4C(=O)C(NC(=O)/C(=N\OC(C)(C)C(=O)O)c5cnc(N)s5)C4SC3)nc(N)cc12 (stereo not drawn)	0.03 µg/mL (≈ 0.0452 µM)
Cc1ccc(-[n+]2c(N)cc(N)nc2SCC2=C(C(=O)[O-])N3C(=O)C(NC(=O)/C(=N\OC(C)(C)C(=O)O)c4cnc(N)s4)C3SC2)c(C)c1 (stereo not drawn)	0.13 µg/mL (≈ 0.182 µM)

test system: Staphylococcus aureus; experiment: In vitro minimum inhibitory concentration for Staphylococcus aureus (ATCC 6538p) by agar dilution method; format: functional; conditions: Staphylococcus aureus, ATCC 6538p; read-out: MIC; outline: as §1

SMILES	MIC
Cc1cc(C)[n+](C)c(SCC2=C(C(=O)[O-])N3C(=O)C(NC(=O)/C(=N\OC(C)(C)C(=O)O)c4cnc(N)s4)C3SC2)n1 (stereo not drawn)	8 µg/mL (≈ 12.9 µM)
CNc1cc2n(C)cc[n+]2c(SCC2=C(C(=O)[O-])N3C(=O)C(NC(=O)/C(=N\OC(C)(C)C(=O)O)c4cnc(N)s4)C3SC2)n1 (stereo not drawn)	8 µg/mL (≈ 12.1 µM)
Cn1c(O)c[n+]2c(SCC3=C(C(=O)[O-])N4C(=O)C(NC(=O)/C(=N\OC(C)(C)C(=O)O)c5cnc(N)s5)C4SC3)nc(N)cc12 (stereo not drawn)	16 µg/mL (≈ 24.1 µM)
Cc1ccc(-[n+]2c(N)cc(N)nc2SCC2=C(C(=O)[O-])N3C(=O)C(NC(=O)/C(=N\OC(C)(C)C(=O)O)c4cnc(N)s4)C3SC2)c(C)c1 (stereo not drawn)	4 µg/mL (≈ 5.6 µM)

test system: Salmonella typhimurium; experiment: In vitro minimum inhibitory concentration for Salmonella Typhimurium (ATCC-14028) by agar dilution method; format: functional, Salmonella enterica subsp. enterica serovar Typhimurium; conditions: Salmonella enterica; read-out: MIC; outline: as §1

SMILES	MIC
Cc1cc(C)[n+](C)c(SCC2=C(C(=O)[O-])N3C(=O)C(NC(=O)/C(=N\OC(C)(C)C(=O)O)c4cnc(N)s4)C3SC2)n1 (stereo not drawn)	0.5 µg/mL (≈ 0.804 µM)
CNc1cc2n(C)cc[n+]2c(SCC2=C(C(=O)[O-])N3C(=O)C(NC(=O)/C(=N\OC(C)(C)C(=O)O)c4cnc(N)s4)C3SC2)n1 (stereo not drawn)	0.5 µg/mL (≈ 0.756 µM)
Cn1c(O)c[n+]2c(SCC3=C(C(=O)[O-])N4C(=O)C(NC(=O)/C(=N\OC(C)(C)C(=O)O)c5cnc(N)s5)C4SC3)nc(N)cc12 (stereo not drawn)	0.5 µg/mL (≈ 0.753 µM)
Cc1ccc(-[n+]2c(N)cc(N)nc2SCC2=C(C(=O)[O-])N3C(=O)C(NC(=O)/C(=N\OC(C)(C)C(=O)O)c4cnc(N)s4)C3SC2)c(C)c1 (stereo not drawn)	2 µg/mL (≈ 2.8 µM)

test system: Serratia marcescens; experiment: In vitro minimum inhibitory concentration for Serratia marcescens (ATCC-27117) by agar dilution method; format: functional; conditions: Serratia marcescens; read-out: MIC; outline: as §1

SMILES	MIC
Cc1cc(C)[n+](C)c(SCC2=C(C(=O)[O-])N3C(=O)C(NC(=O)/C(=N\OC(C)(C)C(=O)O)c4cnc(N)s4)C3SC2)n1 (stereo not drawn)	0.25 µg/mL (≈ 0.402 µM)
CNc1cc2n(C)cc[n+]2c(SCC2=C(C(=O)[O-])N3C(=O)C(NC(=O)/C(=N\OC(C)(C)C(=O)O)c4cnc(N)s4)C3SC2)n1 (stereo not drawn)	0.5 µg/mL (≈ 0.756 µM)
Cn1c(O)c[n+]2c(SCC3=C(C(=O)[O-])N4C(=O)C(NC(=O)/C(=N\OC(C)(C)C(=O)O)c5cnc(N)s5)C4SC3)nc(N)cc12 (stereo not drawn)	0.5 µg/mL (≈ 0.753 µM)
Cc1ccc(-[n+]2c(N)cc(N)nc2SCC2=C(C(=O)[O-])N3C(=O)C(NC(=O)/C(=N\OC(C)(C)C(=O)O)c4cnc(N)s4)C3SC2)c(C)c1 (stereo not drawn)	2 µg/mL (≈ 2.8 µM)
